In brackets after ≈: the same amount, converted by molar mass.
Tests used:
Type in all cases: functional
Fusobacterium mortiferum [1] = experiment: Antibacterial activity against Fusobacterium mortiferum by CLSI agar dilution method in presence of clavulanate
Summary of the method: (§1)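 Agar dilution per CLSI guidelines on nonduplicate anaerobic bloodstream isolates collected at NTUH, January to December 2006. Isolates were spotted by Steers replicator onto supplemented Brucella blood agar and incubated anaerobically for 48 h at 35°C. MIC was the lowest drug concentration that inhibited growth. B. fragilis ATCC 25285, B. thetaiotaomicron ATCC 29741 and E. lentum ATCC 43055 were run as QC in each run.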

Parvimonas micra [2] = experiment: Antibacterial activity against beta-lactamase producing Micromonas micros assessed as resistant isolates by CLSI agar dilution method in presence of clavulanate
Summary of the method: (§2)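 207 nonduplicate anaerobic blood isolates from patients with bloodstream infections at NTUH, collected January–December 2006. MICs were determined by agar dilution following CLSI guidelines. Inocula were applied with a Steers replicator onto supplemented Brucella blood agar and incubated 48 h at 35°C in an anaerobic chamber. MIC was the lowest concentration inhibiting growth. B. fragilis ATCC 25285, B. thetaiotaomicron ATCC 29741 and E. lentum ATCC 43055 served as controls in each run.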

Clostridium perfringens = experiment: microbe, parasite or virus in culture
Bacteroides uniformis = experiment: Antibacterial activity against beta-lactamase producing Bacteroides uniformis assessed as resistant isolates by CLSI agar dilution method in presence of clavulanate; summary of the method: as §2
Finegoldia magna [3] = experiment: Antibacterial activity against beta-lactamase producing Finegoldia magna assessed as resistant isolates by CLSI agar dilution method in presence of clavulanate; summary of the method: as §2
[4] = system: Clostridium paraputrificum; experiment: Antibacterial activity against beta-lactamase producing Clostridium paraputrificum assessed as resistant isolates by CLSI agar dilution method in presence of clavulanate; summary of the method: as §2
Prevotella bivia [5] = experiment: Antibacterial activity against Prevotella bivia assessed as resistant isolates by CLSI agar dilution method in presence of clavulanate; summary of the method: as §2
Clostridium tertium [6] = experiment: Antibacterial activity against beta-lactamase producing Clostridium tertium by CLSI agar dilution method in presence of clavulanate
Summary of the method: (§3)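 CLSI agar dilution MICs for anaerobic blood isolates (nonduplicate) collected from bloodstream-infection patients at a Taiwanese tertiary hospital, January–December 2006. Isolates were spotted by Steers replicator onto supplemented Brucella blood agar and incubated anaerobically for 48 h at 35°C. MIC was the lowest drug concentration inhibiting growth. Each run included B. fragilis ATCC 25285, B. thetaiotaomicron ATCC 29741 and E. lentum ATCC 43055 as quality-control strains.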

[7] = system: Peptoniphilus asaccharolyticus; experiment: Antibacterial activity against beta-lactamase producing Peptoniphilus asaccharolyticus assessed as susceptible isolates by CLSI agar dilution method in presence of clavulanate; summary of the method: as §3
[8] = system: Bacteroides thetaiotaomicron; experiment: Antibacterial activity against beta-lactamase producing Bacteroides thetaiotaomicron assessed as susceptible isolates by CLSI agar dilution method in presence of clavulanate; summary of the method: as §1
Parvimonas micra [9] = experiment: Antibacterial activity against beta-lactamase producing Micromonas micros assessed as susceptible isolates by CLSI agar dilution method in presence of Tazobactam; summary of the method: as §3
Fusobacterium mortiferum [10] = experiment: Antibacterial activity against Fusobacterium mortiferum assessed as resistant isolates by CLSI agar dilution method in presence of Tazobactam; summary of the method: as §2
Phocaeicola vulgatus = experiment: Antibacterial activity against beta-lactamase producing Bacteroides vulgatus assessed as susceptible isolates by CLSI agar dilution method
Prevotella bivia [11] = experiment: Antibacterial activity against Prevotella bivia assessed as resistant isolates by CLSI agar dilution method
[12] = system: Fusobacterium necrophorum; experiment: Antibacterial activity against Fusobacterium necrophorum assessed as resistant isolates by CLSI agar dilution method in presence of Tazobactam; summary of the method: as §2
[13] = system: Peptoniphilus asaccharolyticus; experiment: Antibacterial activity against beta-lactamase producing Peptoniphilus asaccharolyticus assessed as resistant isolates by CLSI agar dilution method in presence of Tazobactam; summary of the method: as §2
[14] = system: Prevotella melaninogenica; experiment: Antibacterial activity against Prevotella melaninogenica by CLSI agar dilution method
Clostridium tertium [15] = experiment: Antibacterial activity against beta-lactamase producing Clostridium tertium assessed as susceptible isolates by CLSI agar dilution method
Fusobacterium mortiferum [16] = experiment: Antibacterial activity against Fusobacterium mortiferum assessed as resistant isolates by CLSI agar dilution method
Bacteroides fragilis [17] = experiment: Antibacterial activity against Bacteroides fragilis assessed as resistant isolates by CLSI agar dilution method in presence of Tazobactam; summary of the method: as §2
Clostridium tertium [18] = experiment: Antibacterial activity against beta-lactamase producing Clostridium tertium assessed as susceptible isolates by CLSI agar dilution method in presence of Tazobactam; summary of the method: as §3
[19] = system: Bacteroides thetaiotaomicron; experiment: Antibacterial activity against beta-lactamase producing Bacteroides thetaiotaomicron by CLSI agar dilution method in presence of Tazobactam; summary of the method: as §1
Fusobacterium mortiferum [20] = experiment: Antibacterial activity against Fusobacterium mortiferum assessed as susceptible isolates by CLSI agar dilution method
Prevotella bivia [21] = experiment: Antibacterial activity against Prevotella bivia by CLSI agar dilution method
Fusobacterium varium = experiment: Antibacterial activity against Fusobacterium varium by CLSI agar dilution method in presence of Tazobactam; summary of the method: as §1
Fusobacterium nucleatum = experiment: Antibacterial activity against Fusobacterium nucleatum assessed as susceptible isolates by CLSI agar dilution method
Bacteroides fragilis [22] = experiment: Antibacterial activity against Bacteroides fragilis assessed as susceptible isolates by CLSI agar dilution method in presence of Tazobactam; summary of the method: as §1
Finegoldia magna [23] = experiment: Antibacterial activity against beta-lactamase producing Finegoldia magna assessed as resistant isolates by CLSI agar dilution method
Finegoldia magna [24] = experiment: Antibacterial activity against beta-lactamase producing Finegoldia magna assessed as susceptible isolates by CLSI agar dilution method
[25] = system: Fusobacterium necrophorum; experiment: Antibacterial activity against Fusobacterium necrophorum assessed as resistant isolates by CLSI agar dilution method
Parvimonas micra [26] = experiment: Antibacterial activity against beta-lactamase producing Micromonas micros by CLSI agar dilution method in presence of Tazobactam; summary of the method: as §3
Prevotella intermedia = experiment: Antibacterial activity against Prevotella intermedia assessed as susceptible isolates by CLSI agar dilution method in presence of Tazobactam; summary of the method: as §1
Clostridium septicum [27] = experiment: Antibacterial activity against beta-lactamase producing Clostridium septicum by CLSI agar dilution method
Bacteroides fragilis [28] = experiment: Antibacterial activity against Bacteroides fragilis by CLSI agar dilution method
Clostridium tertium [29] = experiment: Antibacterial activity against beta-lactamase producing Clostridium tertium assessed as resistant isolates by CLSI agar dilution method
Parvimonas micra [30] = experiment: Antibacterial activity against beta-lactamase producing Micromonas micros by CLSI agar dilution method
[31] = system: Prevotella melaninogenica; experiment: Antibacterial activity against Prevotella melaninogenica assessed as susceptible isolates by CLSI agar dilution method
Finegoldia magna [32] = experiment: Antibacterial activity against beta-lactamase producing Finegoldia magna by CLSI agar dilution method
[33] = system: Bacteroides thetaiotaomicron; experiment: Antibacterial activity against beta-lactamase producing Bacteroides thetaiotaomicron assessed as resistant isolates by CLSI agar dilution method
Clostridium septicum [34] = experiment: Antibacterial activity against beta-lactamase producing Clostridium septicum assessed as resistant isolates by CLSI agar dilution method

CC1(C)S[C@@H]2[C@H](NC(=O)[C@H](N)c3ccc(O)cc3)C(=O)N2[C@H]1C(=O)O [AMOXICILLIN]
MIC50 (Fusobacterium mortiferum [1]): 2 µg/mL
MIC90 (Fusobacterium mortiferum [1]): 4 µg/mL
Activity (Parvimonas micra [2]): 3%
MIC50 (Clostridium perfringens): 0.5 µg/mL (≈ 1.37 µM)
MIC90 (Clostridium perfringens): 2 µg/mL (≈ 5.47 µM)
Activity (Bacteroides uniformis): 30%
Activity (Finegoldia magna [3]): 3%
Activity [4]: 4%
Activity (Prevotella bivia [5]): 6%
MIC50 (Clostridium tertium [6]): 0.5 µg/mL
MIC90 (Clostridium tertium [6]): 2 µg/mL
Activity [7]: 94%
Activity [8]: 63%

CCN1CCN(C(=O)N[C@@H](C(=O)N[C@@H]2C(=O)N3[C@@H]2SC(C)(C)[C@@H]3C(=O)O)c2ccccc2)C(=O)C1=O [PIPERACILLIN]
Activity (Parvimonas micra [9]): 97%
Activity (Fusobacterium mortiferum [10]): 0%
Activity (Phocaeicola vulgatus): 35%
Activity (Prevotella bivia [11]): 22%
Activity [12]: 0%
Activity [13]: 0%
MIC50 [14]: 16 µg/mL (≈ 30.9 µM)
MIC90 [14]: 128 µg/mL (≈ 247 µM)
Activity (Clostridium tertium [15]): 100%
Activity (Fusobacterium mortiferum [16]): 10%
Activity (Bacteroides fragilis [17]): 2%
Activity (Clostridium tertium [18]): 100%
MIC50 [19]: 8 µg/mL
MIC90 [19]: 32 µg/mL
Activity (Fusobacterium mortiferum [20]): 90%
MIC50 (Prevotella bivia [21]): 16 µg/mL (≈ 30.9 µM)
MIC90 (Prevotella bivia [21]): 128 µg/mL (≈ 247 µM)
MIC50 (Fusobacterium varium): 0.5 µg/mL
MIC90 (Fusobacterium varium): 2 µg/mL
Activity (Fusobacterium nucleatum): 90%
Activity (Bacteroides fragilis [22]): 95%
Activity (Finegoldia magna [23]): 3%
Activity (Finegoldia magna [24]): 97%
Activity [25]: 10%
MIC (Parvimonas micra [26]): 0.03 µg/mL
MIC50 (Parvimonas micra [26]): 0.03 µg/mL
MIC90 (Parvimonas micra [26]): 2 µg/mL
Activity (Prevotella intermedia): 100%
MIC50 (Clostridium septicum [27]): 0.25 µg/mL (≈ 0.483 µM)
MIC90 (Clostridium septicum [27]): 2 µg/mL (≈ 3.86 µM)
MIC50 (Bacteroides fragilis [28]): 8 µg/mL (≈ 15.5 µM)
MIC90 (Bacteroides fragilis [28]): > 128 µg/mL
Activity (Clostridium tertium [29]): 0%
MIC50 (Parvimonas micra [30]): 0.12 µg/mL (≈ 0.232 µM)
MIC90 (Parvimonas micra [30]): 8 µg/mL (≈ 15.5 µM)
Activity [31]: 71%
MIC50 (Finegoldia magna [32]): 0.12 µg/mL (≈ 0.232 µM)
MIC90 (Finegoldia magna [32]): 8 µg/mL (≈ 15.5 µM)
Activity [33]: 37%
Activity (Clostridium septicum [34]): 0%
